Source: ChEMBL document CHEMBL1126735, “Synthesis and biological evaluation of antiplatelet 2-aminochromones” (J Med Chem, 1993)

Key:
Assay type in all cases: functional, Canis lupus familiaris
Canis familiaris [1] = test: Time interval between the start of treatment and the first change in the CFR pattern of blood flow in the stenosed coronary artery at iv dose of 1000 ug/kg +100 ug/kg/min (n=4)
Outline: (§1)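 Stenosed circumflex coronary artery in pentobarbital-anesthetized open-chest mongrel dogs (10-15 kg), drug iv in saline (mesylate/bismesylate salt), bolus followed by constant infusion. Onset measured as the time from the start of drug treatment to the first change in the cyclic flow reduction pattern of coronary blood flow. Mean ± SEM.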

Canis familiaris [2] = test: Time interval between the start of treatment and the first change in the CFR pattern of blood flow in the stenosed coronary artery at iv dose of 100 ug/kg +10 ug/kg/min (n=10); outline: as §1
Canis familiaris [3] = test: In vivo inhibitory effect on Cyclical flow reductions (CFR) induced by intracoronary platelet aggregation in stenosed Canine coronary arteries at iv dose of 100 ug/kg +10 ug/kg/min (n=10)
Outline: (§2)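 Adult mongrel dogs (10-15 kg, either sex), sodium pentobarbital anesthesia (30 mg/kg iv), positive-pressure ventilation. Aortic pressure via femoral artery catheter. Drug given iv via femoral vein in saline as mesylate/bismesylate salt, bolus then constant infusion. Values mean ± SEM.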

Canis familiaris [4] = test: Time interval between the end of treatment and restoration of the CFR pattern of blood flow to control levels at iv dose of 300 ug/kg +30 ug/kg/min (n=4)
Outline: (§3)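 Anesthetized open-chest mongrel dogs (10-15 kg) with partially obstructed circumflex coronary artery; iv bolus plus constant infusion of drug in saline as mesylate/bismesylate salt. Duration scored as the time from the end of drug treatment until the cyclic flow reduction pattern returns to control levels. Mean ± SEM.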

Canis familiaris [5] = test: In vivo inhibitory effect on Cyclical flow reductions (CFR) induced by intracoronary platelet aggregation in stenosed Canine coronary arteries at iv dose of 1000 ug/kg +100 ug/kg/min (n=4); outline: as §2
Canis familiaris [6] = test: Time interval between the end of treatment and restoration of the CFR pattern of blood flow to control levels at iv dose of 1000 ug/kg +100 ug/kg/min (n=4); outline: as §3
Canis familiaris [7] = test: Time interval between the start of treatment and the first change in the CFR pattern of blood flow in the stenosed coronary artery at iv dose of 300 ug/kg +30 ug/kg/min (n=4); outline: as §1
Canis familiaris [8] = test: In vivo inhibitory effect on Cyclical flow reductions (CFR) induced by intracoronary platelet aggregation in stenosed Canine coronary arteries at iv dose of 300 ug/kg +30 ug/kg/min (n=4); outline: as §2
Canis familiaris [9] = test: Time interval between the end of treatment and restoration of the CFR pattern of blood flow to control levels at iv dose of 100 ug/kg +10 ug/kg/min (n=10); outline: as §3
Canis familiaris [10] = test: In vivo inhibitory effect on Cyclical flow reductions (CFR) induced by intracoronary platelet aggregation in stenosed Canine coronary arteries at iv dose of 30 ug/kg +3 ug/kg/min (n=4); outline: as §2
Canis familiaris [11] = test: Time interval between the start of treatment and the first change in the CFR pattern of blood flow in the stenosed coronary artery at iv dose of 300 ug/kg +30 ug/kg/min (n=2-4); outline: as §1
Canis familiaris [12] = test: In vivo inhibitory effect on Cyclical flow reductions (CFR) induced by intracoronary platelet aggregation in stenosed Canine coronary arteries at iv dose of 300 ug/kg +30 ug/kg/min (n=2-4); outline: as §2
Canis familiaris [13] = test: Time interval between the start of treatment and the first change in the CFR pattern of blood flow in the stenosed coronary artery at iv dose of 300 ug/kg +30 ug/kg/min (n=3); outline: as §1
Canis familiaris [14] = test: In vivo inhibitory effect on Cyclical flow reductions (CFR) induced by intracoronary platelet aggregation in stenosed Canine coronary arteries at iv dose of 300 ug/kg +30 ug/kg/min (n=3); outline: as §2
Canis familiaris [15] = test: Time interval between the end of treatment and restoration of the CFR pattern of blood flow to control levels at iv dose of 100 ug/kg +10 ug/kg/min (n=3); outline: as §3
Canis familiaris [16] = test: Time interval between the start of treatment and the first change in the CFR pattern of blood flow in the stenosed coronary artery at iv dose of 100 ug/kg +10 ug/kg/min (n=3); outline: as §1
Canis familiaris [17] = test: In vivo inhibitory effect on Cyclical flow reductions (CFR) induced by intracoronary platelet aggregation in stenosed Canine coronary arteries at iv dose of 100 ug/kg +10 ug/kg/min (n=3); outline: as §2

Row | SMILES | Time to onset (Canis familiaris [1]) | Time to onset (Canis familiaris [2]) | Rating (Canis familiaris [3]) | Time to offset (Canis familiaris [4]) | Rating (Canis familiaris [5]) | Time to offset (Canis familiaris [6]) | Time to onset (Canis familiaris [7]) | Rating (Canis familiaris [8]) | Time to offset (Canis familiaris [9]) | Rating (Canis familiaris [10]) | Time to onset (Canis familiaris [11]) | Rating (Canis familiaris [12]) | Time to onset (Canis familiaris [13]) | Rating (Canis familiaris [14]) | Time to offset (Canis familiaris [15]) | Time to onset (Canis familiaris [16]) | Rating (Canis familiaris [17])
1 | Cc1c(OCCN2CCN(C)CC2)ccc2c(=O)cc(N3CCOCC3)oc12 | 1 min | 5 min | 1.9 | 60 min | 3 | 73 min | 1 min | 3 | 25 min | 0 |  |  |  |  |  |  | 
2 | Cc1c(OCCN2CCCCC2)ccc2c(=O)cc(N3CCOCC3)oc12 | 7 min |  |  | 67 min | 2.5 | 23 min |  |  |  |  | 2 min | 1.3 |  |  |  |  | 
3 | Cc1c(OCCN2CCSCC2)ccc2c(=O)cc(N3CCOCC3)oc12 |  |  |  | 12 min |  |  |  |  |  |  |  |  | 9 min | 2.3 | 5.3 min | 17 min | 2
